Several values for one entry are separate records, joined by “and”; a condition that tells them apart may be missing. Equal values may be shown once.
Assays:
CP-AMPARs = CP-AMPARs (Rattus norvegicus, UniProt P19491); test: Whole-cell recordings, other NMDAR channel blockers on CP-AMPARs; format: cell-based; conditions: for Inhibitory effect on CP-AMPARs at hundreds of micromolar concentrations: hundreds of micromolar (10 and 100 µM shown in Fig. S1), 10 mM glutamate
[1] = biological target: GluA2(Q) in the presence of CTZ (Rattus norvegicus, UniProt P19491); test: Whole-cell patch-clamp, GluA2; format: cell-based; conditions: 500 µM memantine, 100 μM CTZ, 10 mM glutamate
GluA1/γ2 = GluA1/γ2 (Homo sapiens, UniProt P42261); test: Whole-cell patch-clamp, glutamate-induced currents, GluA1/γ2; format: cell-based
Chain of GluA1/γ2 (P42261 19-906, species assumed): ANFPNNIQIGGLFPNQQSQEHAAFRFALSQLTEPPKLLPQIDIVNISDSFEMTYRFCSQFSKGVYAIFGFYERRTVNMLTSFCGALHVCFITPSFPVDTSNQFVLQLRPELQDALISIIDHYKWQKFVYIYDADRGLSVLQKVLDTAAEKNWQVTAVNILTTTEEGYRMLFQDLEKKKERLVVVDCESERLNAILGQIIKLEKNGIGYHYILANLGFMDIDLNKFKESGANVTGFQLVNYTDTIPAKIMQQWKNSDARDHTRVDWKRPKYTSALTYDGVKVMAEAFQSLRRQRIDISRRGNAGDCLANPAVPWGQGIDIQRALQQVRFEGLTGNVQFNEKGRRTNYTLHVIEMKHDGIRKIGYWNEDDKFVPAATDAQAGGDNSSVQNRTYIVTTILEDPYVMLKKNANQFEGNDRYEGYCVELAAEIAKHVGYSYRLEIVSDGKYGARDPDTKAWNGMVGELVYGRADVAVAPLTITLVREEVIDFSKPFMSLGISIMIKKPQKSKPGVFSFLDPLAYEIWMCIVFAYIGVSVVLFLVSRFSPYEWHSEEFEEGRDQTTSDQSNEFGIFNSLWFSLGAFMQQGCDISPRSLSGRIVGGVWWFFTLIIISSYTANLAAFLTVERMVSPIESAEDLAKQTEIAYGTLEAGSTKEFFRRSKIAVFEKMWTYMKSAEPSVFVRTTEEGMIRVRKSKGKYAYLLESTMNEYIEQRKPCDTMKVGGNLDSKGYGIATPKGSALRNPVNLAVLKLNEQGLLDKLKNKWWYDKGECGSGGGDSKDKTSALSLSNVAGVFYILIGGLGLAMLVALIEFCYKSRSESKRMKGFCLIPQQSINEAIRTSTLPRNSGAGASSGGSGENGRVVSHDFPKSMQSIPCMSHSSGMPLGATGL
Chain of GluA1/γ2 (Q9Y698 whole entry partner, species assumed): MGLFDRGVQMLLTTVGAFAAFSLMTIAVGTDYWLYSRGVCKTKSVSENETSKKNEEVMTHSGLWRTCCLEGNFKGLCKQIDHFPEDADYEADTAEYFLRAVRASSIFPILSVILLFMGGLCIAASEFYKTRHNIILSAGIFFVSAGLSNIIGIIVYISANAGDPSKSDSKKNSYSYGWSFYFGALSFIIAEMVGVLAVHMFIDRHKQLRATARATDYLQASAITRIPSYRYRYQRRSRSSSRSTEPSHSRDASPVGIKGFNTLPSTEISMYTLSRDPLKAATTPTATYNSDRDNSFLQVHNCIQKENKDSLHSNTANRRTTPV
How it was run: (§1)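 HEK-293T cells at 40–50% confluency were lipofectamine-transfected with GluA1, or GluA1 plus GluA2(R), co-transfected with γ2 or γ8 and GFP. Cells were replated after 4–6 h in NBQX-containing medium and recorded 24–48 h post-transfection. […] IC50 came from a Hill fit of steady-state current inhibition versus concentration; ≥3 recordings over ≥3 days.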

GluA1/γ8 = GluA1/γ8 (Homo sapiens, UniProt P42261); test: Whole-cell patch-clamp, glutamate-induced currents, GluA1/γ8; format: cell-based
Chain of GluA1/γ8 (P42261 19-906, species assumed): as the sequence (P42261 19-906, species assumed) above
Chain of GluA1/γ8 (Q8WXS5 whole entry partner, species assumed): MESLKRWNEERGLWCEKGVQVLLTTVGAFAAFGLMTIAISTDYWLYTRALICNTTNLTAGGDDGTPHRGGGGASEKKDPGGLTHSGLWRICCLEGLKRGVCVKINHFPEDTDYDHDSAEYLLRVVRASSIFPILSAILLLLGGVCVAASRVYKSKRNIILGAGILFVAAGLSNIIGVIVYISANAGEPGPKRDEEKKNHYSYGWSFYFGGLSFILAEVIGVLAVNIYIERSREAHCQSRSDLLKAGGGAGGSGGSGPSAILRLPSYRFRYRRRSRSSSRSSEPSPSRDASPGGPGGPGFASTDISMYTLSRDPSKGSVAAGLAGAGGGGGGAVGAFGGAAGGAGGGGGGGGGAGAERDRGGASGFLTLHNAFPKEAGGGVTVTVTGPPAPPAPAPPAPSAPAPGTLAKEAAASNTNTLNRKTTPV
How it was run: as §1

GluA2(Q) = GluA2(Q) (Rattus norvegicus, UniProt P19491); test: Whole-cell patch-clamp, glutamate-induced currents, GluA2; format: cell-based; conditions: 500 µM memantine, 10 mM glutamate, no auxiliary subunit, no CTZ
How it was run: (§2)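 HEK-293T cells were transfected with GluA2(Q), GluA2(Q)/γ2 or GluA2(Q)/γ8 plus GFP, replated in NBQX medium, and recorded 24–48 h later. Whole-cell clamp at −60 mV, room temperature; CsF/CsCl/EGTA internal and NaCl/KCl/CaCl2/HEPES external, both pH 7.4. […] IC50 came from a Hill fit of steady-state inhibition; ≥3 recordings from ≥3 days.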

GluA2(Q)/γ2 = GluA2(Q)/γ2 (UniProt P19491+Q9Y698, E306D/I257V/N307S/S313A); test: as above; format: cell-based, rat; conditions: 10 mM glutamate
How it was run: as §2

GluA2(R)/γ2 = GluA2(R)/γ2 (Rattus norvegicus, UniProt P19491, Q607R); test: Whole-cell patch-clamp, glutamate-induced currents, CI-AMPAR GluA2; format: cell-based; conditions: 10 mM glutamate
GluA2(Q)/γ8 = GluA2(Q)/γ8 (UniProt P19491+Q8WXS5); test: Whole-cell patch-clamp, glutamate-induced currents, GluA2; format: cell-based, rat; conditions: 500 µM memantine, 10 mM glutamate
How it was run: as §2

GluA1-GluA2(R)/γ2 = GluA1-GluA2(R)/γ2 (UniProt P19491+P42261, Q607R); test: Whole-cell patch-clamp, co-expression of GluA1 and GluA2; format: cell-based
How it was run: as §1

[2] = biological target: GluA2(Q) subunit of GluA2-γ2EM (rat) (UniProt P19491); test: cryo-EM structure

Molecule: C[C@]12N[C@H](Cc3ccccc31)c1ccccc12 [MK801]
- Inhibition of CP-AMPARs in the concentration range where they inhibit NMDARs (CP-AMPARs): do not show significant inhibition
- Inhibitory effect on CP-AMPARs at hundreds of micromolar concentrations (CP-AMPARs): minimal inhibitory effect

Molecule: CNC1(c2ccccc2Cl)CCCCC1=O (stereo not drawn) [ketamine]
- Inhibition of CP-AMPARs in the concentration range where they inhibit NMDARs (CP-AMPARs): do not show significant inhibition
- Inhibitory effect on CP-AMPARs at hundreds of micromolar concentrations (CP-AMPARs): minimal inhibitory effect

Molecule: CC12CC3CC(C)(C1)CC(N)(C3)C2 [memantine, Memantine]
- Effect on steady-state currents of GluA2(Q) with CTZ [1]: showed inhibition of the steady-state currents
- IC50 (GluA1/γ2): 15 ± 2 µM
- IC50 (GluA1/γ8): 10 ± 2 µM
- Inhibition of whole-cell currents of GluA2(Q) in isolation (GluA2(Q)): did not show any significant inhibition
- Effect on peak and steady-state currents of GluA2(Q)/γ2 (GluA2(Q)/γ2; 500 µM memantine): inhibited
- IC50 (GluA2(Q)/γ2; IC50 for memantine inhibition of GluA2(Q)/γ2, HEK-293 cells, steady-state current, −60 mV): 49.3 µM and 49 µM
- Inhibitory effect on GluA2(R)/γ2 at 500 µM (GluA2(R)/γ2; 500 µM memantine): only a minor inhibitory effect
- Inhibition of GluA2(R)/γ2 currents at saturating concentrations (GluA2(R)/γ2; saturating concentrations of memantine): only partial inhibition
- Effect on peak and steady-state currents of GluA2(Q)/γ8 (GluA2(Q)/γ8): inhibited
- IC50 (GluA1-GluA2(R)/γ2): 697 ± 149 µM

Molecule: GluA2(Q) subunit of GluA2-γ2EM (from UniProt P19491-2 22-883) (receptor)
- stoichiometry N [2]: 4
